From ChEMBL document CHEMBL1143889, “N-Phenyl and N-phenylalkyl-maleimides acting against Candida spp.: time-to-kill, stability, interaction with maleamic acids” (2008)
≈ marks a conversion by molar mass, not a printed value. Calls of active or inactive are those of the source. The calls are words filed in the database; no cut-off is given here.

Experiments:
Candida parapsilosis = experiment: Antifungal activity against Candida parapsilosis C 124-2000 after 48 hrs by CLSI M27-A2 method; format: functional; details: Lodderomyces parapsilosis
Outline: (§1)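 Broth microdilution per CLSI M27-A2 in RPMI-1640, with twofold dilutions giving final 250–0.98 µg/mL. The inoculum was modified to 1–5 × 10⁴ CFU/mL instead of 1–5 × 10³, with ketoconazole and amphotericin B as positive controls. MIC was the lowest concentration giving total growth inhibition, read visually. Strains were grown on Sabouraud-chloramphenicol agar for 24 h at 37 °C.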

Candida albicans [1] = experiment: Antifungal activity against Candida albicans C 127-2000 after 48 hrs by CLSI M27-A2 method; format: functional; outline: as §1
Candida albicans [2] = experiment: Antifungal activity against Candida albicans C 128-2000 after 48 hrs by CLSI M27-A2 method; format: functional; outline: as §1
Candida albicans [3] = experiment: Antifungal activity against Candida albicans C 125-2000 after 48 hrs by CLSI M27-A2 method; format: functional; outline: as §1
Candida albicans [4] = experiment: Antifungal activity against Candida albicans C 129-2000 after 48 hrs by CLSI M27-A2 method; format: functional; outline: as §1
Candida albicans [5] = experiment: Antifungal activity against Candida albicans C 126-2000 after 48 hrs by CLSI M27-A2 method; format: functional; outline: as §1
Kluyveromyces marxianus = experiment: Antifungal activity against Candida kefyr C 123-2000 after 48 hrs by CLSI M27-A2 method; format: functional; outline: as §1
Nakaseomyces glabratus = experiment: Antifungal activity against Candida glabrata C 115-2000 after 48 hrs by CLSI M27-A2 method; format: functional; outline: as §1
Torulaspora delbrueckii = experiment: Antifungal activity against Candida coliculosa C 122-2000 after 48 hrs by CLSI M27-A2 method; format: functional; outline: as §1
Pichia kudriavzevii = experiment: Antifungal activity against Candida krusei C 117-2000 after 48 hrs by CLSI M27-A2 method; format: functional; outline: as §1
Candida albicans [6] = experiment: Antifungal activity against Candida albicans ATCC 10231 after 48 hrs by CLSI M27-A2 method; format: functional; details: ATCC 10231, 48 h; outline: as §1
Candida albicans [7] = experiment: Antifungal activity against Candida albicans C 130-2000 after 48 hrs by CLSI M27-A2 method; format: functional; outline: as §1
Candida tropicalis = experiment: Antifungal activity against Candida tropicalis C 137-1997 after 48 hrs by CLSI M27-A2 method; format: functional; outline: as §1
Clavispora lusitaniae = experiment: Antifungal activity against Candida lusitaniae C 131-2000 after 48 hrs by CLSI M27-A2 method; format: functional; outline: as §1
Candida albicans [8] = experiment: Antifungal activity against Candida albicans ATCC 10231 pre-incubated for 1 day analysed after 24 hrs by CLSI M27-A2 method; format: functional
Outline: (§2)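 Twofold maleimide dilutions (1000–0.98 µg/mL) in complete M27-A2 medium without inoculum were held at 37 °C, with one plate row filled on each of 7 consecutive days to give 0–7 days of pre-incubation. All wells were then inoculated with C. albicans ATCC 10231 at 1–5 × 10⁴ CFU/mL and incubated for 24 h at 37 °C. MIC was read per row, in duplicate.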

Candida albicans [9] = experiment: Antifungal activity against Candida albicans ATCC 10231 preincubated for 7 days analysed after 24 hrs by CLSI M27-A2 method; format: functional; outline: as §2
Candida albicans [10] = experiment: Antifungal activity against Candida albicans ATCC 10231 pre-incubated for 6 days analysed after 24 hrs by CLSI M27-A2 method; format: functional; outline: as §2
Candida albicans [11] = experiment: Antifungal activity against Candida albicans ATCC 10231 pre-incubated for 5 days analysed after 24 hrs by CLSI M27-A2 method; format: functional; outline: as §2
Candida albicans [12] = experiment: Antifungal activity against Candida albicans ATCC 10231 after 24 hrs by CLSI M27-A2 method; format: functional; details: ATCC 10231, 24 h; outline: as §1
Candida albicans [13] = experiment: Antifungal activity against Candida albicans ATCC 10231 within 90 mins by time-to-kill study; format: functional, organism-based
Outline: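 C. albicans ATCC 10231 (2–2.5 × 10⁴ CFU/mL) in 5 mL RPMI-1640 was exposed to 1× MFC of compound at 37 °C with agitation. 10 µL samples taken at 0, 30, 60, 90 and 120 min, and at 4, 8, 12 and 24 h, were plated on drug-free SDA and colonies counted after 24–48 h at 37 °C. Run in duplicate.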

Candida albicans [14] = experiment: Antifungal activity against Candida albicans ATCC 10231 pre-incubated for 4 days analysed after 24 hrs by CLSI M27-A2 method; format: functional; outline: as §2
Candida albicans [15] = experiment: Antifungal activity against Candida albicans ATCC 10231 pre-incubated for 2 days analysed after 24 hrs by CLSI M27-A2 method; format: functional; outline: as §2
Candida albicans [16] = experiment: Antifungal activity against Candida albicans ATCC 10231 pre-incubated for 3 days analysed after 24 hrs by CLSI M27-A2 method; format: functional; outline: as §2

| Compound | MIC (Candida parapsilosis) [µg/mL] | MIC (Candida albicans [1]) [µg/mL] | MIC (Candida albicans [2]) [µg/mL] | MIC (Candida albicans [3]) [µg/mL] | MIC (Candida albicans [4]) [µg/mL] | MIC (Candida albicans [5]) [µg/mL] | MIC (Kluyveromyces marxianus) [µg/mL] | MIC (Nakaseomyces glabratus) [µg/mL] | MIC (Torulaspora delbrueckii) [µg/mL] | MIC (Pichia kudriavzevii) [µg/mL] | MIC (Candida albicans [6]) [µg/mL] | MIC (Candida albicans [7]) [µg/mL] | MIC (Candida tropicalis) [µg/mL] | MIC (Clavispora lusitaniae) [µg/mL] | MIC (Candida albicans [8]) [µg/mL] | MIC (Candida albicans [9]) [µg/mL] | MFC (Candida parapsilosis) [µg/mL] | MFC (Candida albicans [1]) [µg/mL] | MFC (Candida albicans [2]) [µg/mL] | MFC (Candida albicans [3]) [µg/mL] | also measured |
| --- | --- | --- | --- | --- | --- | --- | --- | --- | --- | --- | --- | --- | --- | --- | --- | --- | --- | --- | --- | --- | --- |
| C[C@@H]1[C@H](O)[C@@H](C)/C=C/C=C/C=C/C=C/C=C/C=C/C=C/[C@H](O[C@@H]2O[C@H](C)[C@@H](O)[C@H](N)[C@@H]2O)C[C@@H]2O[C@](O)(C[C@@H](O)C[C@@H](O)[C@H](O)CC[C@@H](O)C[C@@H](O)CC(=O)O[C@H]1C)C[C@H](O)[C@H]2C(=O)O [AMPHOTERICIN B] | 0.78 (≈ 0.844 µM) | 0.78 (≈ 0.844 µM) | 1.56 (≈ 1.69 µM) | 0.78 (≈ 0.844 µM) | 0.78 (≈ 0.844 µM) | 1.56 (≈ 1.69 µM) | 0.78 (≈ 0.844 µM) | 0.39 (≈ 0.422 µM) | 0.39 (≈ 0.422 µM) | 0.39 (≈ 0.422 µM) | 1 (≈ 1.08 µM) | 0.39 (≈ 0.422 µM) | 0.12 (≈ 0.13 µM) | 0.39 (≈ 0.422 µM) |  |  |  |  |  |  |  |
| O=C(O)/C=C\C(=O)NCCCc1ccccc1 | > 250 | > 250 | > 250 | > 250 | > 250 | > 250 | > 250 | > 250 | > 250 | > 250 | > 250 | > 250 | > 250 | > 250 |  |  |  |  |  |  |  |
| O=C(O)/C=C\C(=O)NCCc1ccccc1 | > 250 | > 250 | > 250 | > 250 | > 250 | > 250 | > 250 | > 250 | > 250 | > 250 | > 250 | > 250 | > 250 | > 250 |  |  |  |  |  |  |  |
| O=C1C=CC(=O)N1c1ccccc1 | 1.95 (≈ 11.3 µM) | 0.97 (≈ 5.6 µM) | 0.97 (≈ 5.6 µM) | 0.48 (≈ 2.77 µM) | 0.48 (≈ 2.77 µM) | 0.97 (≈ 5.6 µM) | 1.95 (≈ 11.3 µM) | 1.95 (≈ 11.3 µM) | 1.95 (≈ 11.3 µM) | 1.95 (≈ 11.3 µM) | 3.9 (≈ 22.5 µM) | 0.48 (≈ 2.77 µM) | 7.81 (≈ 45.1 µM) | 3.9 (≈ 22.5 µM) | 3.9 (≈ 22.5 µM) | 500 (≈ 2890 µM) | 3.9 (≈ 22.5 µM) | 1.95 (≈ 11.3 µM) | 3.9 (≈ 22.5 µM) | 1.95 (≈ 11.3 µM) | MIC (Candida albicans [10]): 125 µg/mL (≈ 722 µM); MFC (Candida albicans [4]): 1.95 µg/mL (≈ 11.3 µM); MIC (Candida albicans [11]): 62.5 µg/mL (≈ 361 µM); MFC (Candida albicans [5]): 3.9 µg/mL (≈ 22.5 µM); MFC (Kluyveromyces marxianus): 3.9 µg/mL (≈ 22.5 µM); MFC (Nakaseomyces glabratus): 3.9 µg/mL (≈ 22.5 µM); MFC (Torulaspora delbrueckii): 3.9 µg/mL (≈ 22.5 µM); MIC (Candida albicans [12]): 3.9 µg/mL (≈ 22.5 µM); Activity (Candida albicans [13]): Active; MIC (Candida albicans [14]): 15.8 µg/mL (≈ 91 µM); MFC (Pichia kudriavzevii): 1.95 µg/mL (≈ 11.3 µM); MFC (Candida albicans [6]): 7.8 µg/mL (≈ 45 µM); MFC (Candida albicans [7]): 1.95 µg/mL (≈ 11.3 µM); MFC (Candida tropicalis): 15.8 µg/mL (≈ 91 µM); MFC (Clavispora lusitaniae): 7.8 µg/mL (≈ 45 µM); MIC (Candida albicans [15]): 3.9 µg/mL (≈ 22.5 µM); MIC (Candida albicans [16]): 7.8 µg/mL (≈ 45 µM) |

The next lines start with results.

| MIC (Candida parapsilosis) [µg/mL] | MIC (Candida albicans [1]) [µg/mL] | MIC (Candida albicans [2]) [µg/mL] | MIC (Candida albicans [3]) [µg/mL] | MIC (Candida albicans [4]) [µg/mL] | MIC (Candida albicans [5]) [µg/mL] | MIC (Kluyveromyces marxianus) [µg/mL] | MIC (Nakaseomyces glabratus) [µg/mL] | MIC (Torulaspora delbrueckii) [µg/mL] | MIC (Pichia kudriavzevii) [µg/mL] | MIC (Candida albicans [6]) [µg/mL] | MIC (Candida albicans [7]) [µg/mL] | MIC (Candida tropicalis) [µg/mL] | MIC (Clavispora lusitaniae) [µg/mL] | MIC (Candida albicans [8]) [µg/mL] | MIC (Candida albicans [9]) [µg/mL] | Compound | MFC (Candida parapsilosis) [µg/mL] | MFC (Candida albicans [1]) [µg/mL] | MFC (Candida albicans [2]) [µg/mL] | MFC (Candida albicans [3]) [µg/mL] | also measured |
| --- | --- | --- | --- | --- | --- | --- | --- | --- | --- | --- | --- | --- | --- | --- | --- | --- | --- | --- | --- | --- | --- |
| > 250 | > 250 | > 250 | > 250 | > 250 | > 250 | > 250 | > 250 | > 250 | > 250 | > 250 | > 250 | > 250 | > 250 |  |  | O=C(O)/C=C\C(=O)NCCCCc1ccccc1 |  |  |  |  |  |
| 3.9 (≈ 19.4 µM) | 1.95 (≈ 9.69 µM) | 3.9 (≈ 19.4 µM) | 1.95 (≈ 9.69 µM) | 1.95 (≈ 9.69 µM) | 3.9 (≈ 19.4 µM) | 3.9 (≈ 19.4 µM) | 1.95 (≈ 9.69 µM) | 1.95 (≈ 9.69 µM) | 3.9 (≈ 19.4 µM) | 3.9 (≈ 19.4 µM) | 1.95 (≈ 9.69 µM) | 15.8 (≈ 78.3 µM) | 3.9 (≈ 19.4 µM) | 3.9 (≈ 19.4 µM) | 500 (≈ 2480 µM) | O=C1C=CC(=O)N1CCc1ccccc1 | 3.9 (≈ 19.4 µM) | 3.9 (≈ 19.4 µM) | 7.81 (≈ 38.8 µM) | 1.95 (≈ 9.69 µM) | MIC (Candida albicans [10]): 250 µg/mL (≈ 1240 µM); MFC (Candida albicans [4]): 1.95 µg/mL (≈ 9.69 µM); MIC (Candida albicans [11]): 125 µg/mL (≈ 621 µM); MFC (Candida albicans [5]): 7.81 µg/mL (≈ 38.8 µM); MFC (Kluyveromyces marxianus): 3.9 µg/mL (≈ 19.4 µM); MFC (Nakaseomyces glabratus): 3.9 µg/mL (≈ 19.4 µM); MFC (Torulaspora delbrueckii): 7.81 µg/mL (≈ 38.8 µM); MIC (Candida albicans [12]): 3.9 µg/mL (≈ 19.4 µM); Activity (Candida albicans [13]): Active; MIC (Candida albicans [14]): 31.2 µg/mL (≈ 155 µM); MFC (Pichia kudriavzevii): 7.8 µg/mL (≈ 38.8 µM); MFC (Candida albicans [6]): 7.8 µg/mL (≈ 38.8 µM); MFC (Candida albicans [7]): 1.95 µg/mL (≈ 9.69 µM); MFC (Candida tropicalis): 32.2 µg/mL (≈ 160 µM); MFC (Clavispora lusitaniae): 7.8 µg/mL (≈ 38.8 µM); MIC (Candida albicans [15]): 7.8 µg/mL (≈ 38.8 µM); MIC (Candida albicans [16]): 7.8 µg/mL (≈ 38.8 µM) |
